Measured values as given in ChEMBL document CHEMBL3994605, “Synthesis and biological evaluation of curcumin inspired indole analogues as tubulin polymerization inhibitors” (Eur J Med Chem, 2017).
Activity calls are given as the source filed them. The rule behind the calls is not given here.

Tests used:
[1] = tested on: HGC-27; assay: Antiproliferative activity against human HGC27 cells after 48 hrs by MTT assay; format: functional, cell-based; conditions: HGC-27, 48 h
Procedure, shortened: (§1)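 MTT read-out. Cells were seeded at 5 × 10^3 per well in DMEM or RPMI with 10% FBS and grown 24 h at 37 °C in CO2. Compound dilutions in medium, with vehicle control, were then added for 48 h. MTT (0.5 mg/mL in medium) was given for 4 h, formazan was dissolved in DMSO, and A570 was read. IC50 was taken from concentration–response curves as mean ± SD of three experiments run in triplicate.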

[2] = tested on: MDA-MB-231; assay: Antiproliferative activity against human MDA-MB-231 cells after 48 hrs by MTT assay; format: functional, cell-based; conditions: MDA-MB-231, 48 h; procedure, shortened: as §1
[3] = tested on: MDA-MB-231; assay: Potency index, ratio of curcumin IC50 to compound IC50 for human MDA-MB-231 cells; format: functional
[4] = tested on: DU-145; assay: Antiproliferative activity against human DU145 cells after 48 hrs by MTT assay; format: functional, cell-based; conditions: DU-145, 48 h; procedure, shortened: as §1
[5] = tested on: PC-3; assay: Antiproliferative activity against human PC3 cells after 48 hrs by MTT assay; format: functional, cell-based; conditions: PC-3, 48 h; procedure, shortened: as §1
[6] = tested on: DU-145; assay: Potency index, ratio of curcumin IC50 to compound IC50 for human DU145 cells; format: functional
[7] = tested on: BT-549; assay: Potency index, ratio of curcumin IC50 to compound IC50 for human BT549 cells; format: functional
[8] = tested on: HeLa; assay: Antiproliferative activity against human HeLa cells after 48 hrs by MTT assay; format: functional, cell-based; procedure, shortened: as §1
[9] = tested on: 4T1; assay: Antiproliferative activity against mouse 4T1 cells after 48 hrs by MTT assay; format: functional, cell-based; conditions: 4T1, 48 h; procedure, shortened: as §1
[10] = tested on: A549; assay: Antiproliferative activity against human A549 cells after 48 hrs by MTT assay; format: functional, cell-based; conditions: A549, 48 h; procedure, shortened: as §1
[11] = species: Sus scrofa; assay: Inhibition of porcine brain tubulin polymerization assessed as reduction in incorporation of fluorescent reporter at 10 uM by fluorescence based assay relative to control
Procedure, shortened: (§2)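 Cell-free mix contained porcine brain tubulin (2 mg/mL) in 80 mM PIPES pH 6.9 with 2.0 mM MgCl2, 0.5 mM EGTA, 1.0 mM GTP and glycerol, with or without compound. Polymerization was tracked as a time-dependent fluorescence rise from reporter incorporation (ex 360, em 440 nm), with nocodazole as positive control. Inhibition was scored versus the untreated control. For IC50, the concentration giving 50% inhibition of assembly was used.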

[12] = tested on: PC-3; assay: Potency index, ratio of curcumin IC50 to compound IC50 for human PC3 cells; format: functional
[13] = tested on: BT-549; assay: Antiproliferative activity against human BT549 cells after 48 hrs by MTT assay; format: functional, cell-based; conditions: BT-549, 48 h; procedure, shortened: as §1
[14] = tested on: PC-3; assay: Cell cycle arrest in human PC3 cells assessed as accumulation at G2/M phase at 5 uM after 24 hrs by propidium iodide staining based flow cytometry (reference value: 12.2 to 24.74%); format: functional
Procedure, shortened: (§3)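 PC-3 cells were seeded at 1 × 10^5 cells/mL, attached 24 h, then treated 24 h. Cells were fixed overnight in 70% ethanol in PBS. Staining used propidium iodide ([…]) with RNase A ([…]) and 0.1% Triton X-100 for 30 min at 37 °C in the dark. About 10,000 events per sample were acquired by flow cytometry.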

[15] = tested on: PC-3; assay: Cell cycle arrest in human PC3 cells assessed as accumulation at G0/G1 phase at 2.5 uM after 24 hrs by propidium iodide staining based flow cytometry (reference value: 65.04 to 76.95%); format: functional; procedure, shortened: as §3
[16] = tested on: PC-3; assay: Cell cycle arrest in human PC3 cells assessed as accumulation at S phase at 2.5 uM after 24 hrs by propidium iodide staining based flow cytometry (reference value: 3.3 to 5.58%); format: functional; procedure, shortened: as §3
[17] = tested on: PC-3; assay: Induction of apoptosis in human PC3 cells assessed as horse shoe shaped nuclei at 2.5 to 5 uM after 48 hrs by acridine orange/ethidium bromide staining based fluorescence microscopic method; format: functional, cell-based
Procedure, shortened: (§4)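 PC-3 cells were plated at 25,000 per well, grown 24 h, then exposed 48 h. Cells were PBS-washed, stained with acridine orange and ethidium bromide ([…]), and imaged immediately by fluorescence microscopy (ex 488, em 550 nm) at 200×.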

[18] = Inhibition of porcine brain tubulin polymerization assessed as reduction in incorporation of fluorescent reporter by fluorescence based assay; parameters: species or system Sus scrofa; procedure, shortened: as §2
[19] = tested on: PC-3; assay: Induction of apoptosis in human PC3 cells assessed as chromatin condensation at 2.5 to 5 uM after 48 hrs by acridine orange/ethidium bromide staining based fluorescence microscopic method; format: functional, cell-based; procedure, shortened: as §4
[20] = tested on: PC-3; assay: Induction of apoptosis in human PC3 cells assessed as destructive fragmentation of nuclei at 2.5 to 5 uM after 48 hrs by acridine orange/ethidium bromide staining based fluorescence microscopic method; format: functional, cell-based; procedure, shortened: as §4
[21] = tested on: PC-3; assay: Induction of apoptosis in human PC3 cells assessed as nuclear fragmentation at 2.5 to 5 uM after 48 hrs by DAPI staining based fluorescence microscopic method; format: functional, cell-based
Procedure, shortened: (§5)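 PC-3 cells were seeded at 25,000 per well and adhered overnight, then exposed 48 h. Cells were fixed in 4% neutral buffered formalin for 20 min and permeabilized with 0.2% Triton X for 5 min. DAPI (1 mg/mL) staining ran 10 min at room temperature, followed by fluorescence microscopy (ex 350, em 460 nm) at 200×.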

[22] = tested on: PC-3; assay: Cell cycle arrest in human PC3 cells assessed as accumulation at G2/M phase at 2.5 uM after 24 hrs by propidium iodide staining based flow cytometry (reference value: 12.2 to 24.74%); format: functional; procedure, shortened: as §3
[23] = tested on: PC-3; assay: Induction of apoptosis in human PC3 cells assessed as nuclear shrinkage at 2.5 to 5 uM after 48 hrs by DAPI staining based fluorescence microscopic method; format: functional, cell-based; procedure, shortened: as §5
[24] = tested on: PC-3; assay: Induction of apoptosis in human PC3 cells assessed as horse shoe shaped nuclei at 2.5 to 5 uM after 48 hrs by DAPI staining based fluorescence microscopic method; format: functional, cell-based; procedure, shortened: as §5
[25] = tested on: PC-3; assay: Induction of apoptosis in human PC3 cells assessed as cell membrane blebbing at 2.5 to 5 uM after 48 hrs by acridine orange/ethidium bromide staining based fluorescence microscopic method; format: functional; procedure, shortened: as §4
[26] = tested on: PC-3; assay: Induction of apoptosis in human PC3 cells assessed as pyknotic nuclei at 2.5 to 5 uM after 48 hrs by DAPI staining based fluorescence microscopic method; format: functional, cell-based; procedure, shortened: as §5
[27] = tested on: PC-3; assay: Induction of apoptosis in human PC3 cells assessed as chromatin condensation at 2.5 to 5 uM after 48 hrs by DAPI staining based fluorescence microscopic method; format: functional, cell-based; procedure, shortened: as §5
[28] = tested on: PC-3; assay: Cell cycle arrest in human PC3 cells assessed as accumulation at S phase at 5 uM after 24 hrs by propidium iodide staining based flow cytometry (reference value: 3.3 to 5.58%); format: functional; procedure, shortened: as §3
[29] = tested on: PC-3; assay: Cell cycle arrest in human PC3 cells assessed as accumulation at G0/G1 phase at 5 uM after 24 hrs by propidium iodide staining based flow cytometry (reference value: 65.04 to 76.95%); format: functional; procedure, shortened: as §3
[30] = tested on: PC-3; assay: Induction of mitochondrial membrane potential loss in human PC3 cells assessed as ratio of green to red fluorescence at 5 uM after 24 hrs by JC1 staining based spectrofluorometric method (reference value: 0.103); format: functional
[31] = tested on: RWPE-1; assay: Antiproliferative activity against human RWPE1 cells after 48 hrs by MTT assay; format: cell-based; conditions: RWPE-1, 48 h; procedure, shortened: as §1
[32] = tested on: PC-3; assay: Cell cycle arrest in human PC3 cells assessed as accumulation at subG1 phase at 5 uM after 24 hrs by propidium iodide staining based flow cytometry (reference value: 4.29 to 7.23%); format: functional; procedure, shortened: as §3
[33] = tested on: PC-3; assay: Cell cycle arrest in human PC3 cells assessed as accumulation at subG1 phase at 2.5 uM after 24 hrs by propidium iodide staining based flow cytometry (reference value: 4.29 to 7.23%); format: functional; procedure, shortened: as §3
[34] = tested on: PC-3; assay: Cell cycle arrest in human PC3 cells assessed as accumulation at G2/M phase at 10 uM after 24 hrs by propidium iodide staining based flow cytometry (reference value: 12.2 to 24.74%); format: functional; procedure, shortened: as §3
[35] = tested on: PC-3; assay: Cell cycle arrest in human PC3 cells assessed as accumulation at subG1 phase at 10 uM after 24 hrs by propidium iodide staining based flow cytometry (reference value: 4.29 to 7.23%); format: functional; procedure, shortened: as §3
[36] = tested on: PC-3; assay: Cell cycle arrest in human PC3 cells assessed as accumulation at G0/G1 phase at 10 uM after 24 hrs by propidium iodide staining based flow cytometry (reference value: 65.04 to 76.95%); format: functional; procedure, shortened: as §3
[37] = tested on: PC-3; assay: Cell cycle arrest in human PC3 cells assessed as accumulation at S phase at 10 uM after 24 hrs by propidium iodide staining based flow cytometry (reference value: 3.3 to 5.58%); format: functional; procedure, shortened: as §3

Row | Compound | IC50 [1] | IC50 [2] | Ratio IC50 [3] | IC50 [4] | IC50 [5] | Ratio IC50 [6] | Ratio IC50 [7] | IC50 [8] | IC50 [9] | IC50 [10] | inhibition [11] | Ratio IC50 [12] | IC50 [13] | Activity [14] | Activity [15] | Activity [16] | Activity [17] | IC50 [18] | Activity [19] | Activity [20] | other results
1 | COc1ccc(/C=C/C(=O)/C=C/c2c[nH]c3ccccc23)cc1OC | 7.45 µM | 15.7 µM | 1 | 13.3 µM | 5.52 µM | 2.1 | 5.3 | 6.44 µM | 21.9 µM | 30.2 µM | 39.7% | 2.2 | 4.69 µM | – | – | – | – | – | – | – | –
2 | COc1ccc(OC)c(/C=C/C(=O)/C=C/c2c[nH]c3ccccc23)c1 | 5.21 µM | 6.02 µM | 2.6 | 7.71 µM | 6.34 µM | 3.7 | 2.9 | 6.59 µM | 16.1 µM | 19 µM | 51.7% | 1.9 | 8.34 µM | 55.93% | 38.65% | 2.43% | Active | 10.2 µM | Active | Active | Activity [21]: Active; Activity [22]: 57.54%; Activity [23]: Active; Activity [24]: Active; Activity [25]: Active; Activity [26]: Active; Activity [27]: Active; Activity [28]: 1.36%; Activity [29]: 41.11%; Ratio [30]: 0.135; IC50 [31]: 18.6 µM; Activity [32]: 1.31%; Activity [33]: 0.6%
3 | COc1cc(/C=C/C(=O)/C=C/c2c[nH]c3ccccc23)cc(OC)c1OC | 8.65 µM | 11.4 µM | 1.4 | 8.92 µM | 3.15 µM | 3.2 | 2.8 | 3.31 µM | 9.79 µM | 8.01 µM | 57.3% | 3.9 | 8.72 µM | 29.87% | 58.47% | 8.94% | Active | 8.81 µM | Active | Active | Activity [34]: 31.42%; Activity [35]: 5.99%; Activity [36]: 51.68%; Activity [21]: Active; Activity [22]: 27.04%; Activity [23]: Active; Activity [24]: Active; Activity [25]: Active; Activity [26]: Active; Activity [27]: Active; Activity [28]: 6.2%; Activity [29]: 58.52%; Ratio [30]: 0.132; IC50 [31]: 6.42 µM; Activity [37]: 10.04%; Activity [32]: 3.46%; Activity [33]: 4.74%
